From ChEMBL document CHEMBL1124408, “3-aminopyridazine derivatives with atypical antidepressant, serotonergic, and dopaminergic activities” (J Med Chem, 1989)

Columns and labels:
[1] = (§1) Acute toxicity in mice after intraperitoneal administration.; conditions: mouse, in vivo, ip, LD50
[2] = test system: Mus musculus; assay: Serotonergic activity was determined by measuring the potentiation of 5-hydroxytryptophan in mice upon ip administration; format: functional
Method in brief: (§2)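 Drug was injected ip in distilled water/gum tragacanth to female CD1 mice (18-22 g) at multiple doses (7-20 mice/dose), 30 min before a threshold dose of L-5-HTP (200 mg/kg ip). Mice were held singly in small cages, and tremor was scored all-or-none over the 20 min after L-5-HTP.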

[3] = test system: Mus musculus; assay: Ability to modify turning behavior of mice after intraperitoneal administration; format: functional; conditions: ip, read-out: MED
Method in brief: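 Female CD1 mice (25-30 g) were lesioned by stereotaxic injection of 6-OHDA (10 μg in 1 μL saline with 1 mg/mL ascorbic acid) into the right striatum under pentobarbitone (60 mg/kg ip). Seven days later, drug in distilled water/gum tragacanth was given ip at multiple doses (7-20 mice/dose). Ipsilateral turns were counted for 2 min starting 30 min post-dose.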

[4] = test system: Mus musculus; assay: Antidepressant activity against reserpine induced ptosis in mice after intraperitoneal administration.; format: functional; conditions: ip
Method in brief: (§3)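 Female CD1 mice (18-22 g) received the drug in distilled water/gum tragacanth ip at multiple doses (7-20 mice/dose), given together with reserpine (2 mg/kg iv). One hour later, palpebral ptosis (half or more of the lid closed) was scored all-or-none. Screening dose was at most 50% of the seizure threshold dose.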

[5] = test system: Mus musculus; assay: Serotonergic activity by measuring the potentiation of 5-hydroxy tryptophan in mice upon ip administration; value ranges from 4.9-6.7; format: functional; method in brief: as §2
[6] = test system: Mus musculus; assay: Serotonergic activity by measuring the potentiation of 5-hydroxy tryptophan in mice upon ip administration; value ranges from 3-7.9.; format: functional; method in brief: as §2
[7] = test system: Mus musculus; assay: Compound was tested for antidepressant activity against reserpine induced ptosis in mice after intraperitoneal administration; value ranges from 1.8-4.1; format: functional; conditions: ip; method in brief: as §3
[8] = test system: Mus musculus; assay: as §1; conditions: in vivo, ip
[9] = test system: Mus musculus; assay: Compound was tested for antidepressant activity against reserpine induced ptosis in mice after intraperitoneal administration.; value ranges from 4-7; format: functional; conditions: ip; method in brief: as §3
[10] = test system: Mus musculus; assay: Serotonergic activity by measuring the potentiation of 5-hydroxy tryptophan in mice upon ip administration; value ranges from 19-31; format: functional; method in brief: as §2
[11] = test system: Mus musculus; assay: Compound was tested for antidepressant activity against reserpine induced ptosis in mice after intraperitoneal administration.; value ranges from 3.2-6.3; format: functional; conditions: ip; method in brief: as §3
[12] = test system: Mus musculus; assay: Serotonergic activity by measuring the potentiation of 5-hydroxy tryptophan in mice upon ip administration; the value ranges from 3-38; format: functional; method in brief: as §2
[13] = test system: Mus musculus; assay: Compound was tested for antidepressant activity against reserpine induced ptosis in mice after intraperitoneal administration.; value ranges from 24-55; format: functional; conditions: ip; method in brief: as §3
[14] = test system: Mus musculus; assay: Compound was tested for antidepressant activity against reserpine induced ptosis in mice after intraperitoneal administration.; value ranges from 4.0-5.7; format: functional; conditions: ip; method in brief: as §3
[15] = test system: Mus musculus; assay: Serotonergic activity by measuring the potentiation of 5-hydroxy tryptophan in mice upon ip administration; value ranges from 3.8-4.9; format: functional; method in brief: as §2
[16] = Compound was tested for acute toxicity in mice after intraperitoneal administration; format: organism-based; conditions: mouse, in vivo, ip
Method in brief: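 Female CD1 mice in groups of 5-10 received drug or vehicle (distilled water with gum tragacanth) ip. LD50 was derived graphically.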

[17] = test system: Mus musculus; assay: Compound was tested for antidepressant activity against reserpine induced ptosis in mice after intraperitoneal administration.; value ranges from 11-34; format: functional; conditions: ip; method in brief: as §3
[18] = test system: Mus musculus; assay: Compound was tested for antidepressant activity against reserpine induced ptosis in mice after intraperitoneal administration.; value ranges from 31-38; format: functional; conditions: ip; method in brief: as §3

Row | Compound | LD50 [1] | ED50 [2] | minimal effective dose [3] | ED50 [4] | further results
1 | Clc1ccccc1Cc1cc(-c2ccccc2)nnc1NCCN1CCOCC1 | 95 mg/kg | > 50 mg/kg | 10 mg/kg | > 50 mg/kg | 
2 | Br.Br.Cc1cc(-c2cccc(O)c2)nnc1NCCN1CCOCC1 | > 200 mg/kg | > 30 mg/kg | 10 mg/kg | > 50 mg/kg | 
3 | Cc1cc(-c2ccccc2)nnc1NCCCN | 300 mg/kg | > 30 mg/kg | 0.1 mg/kg | 50 mg/kg | 
4 | Clc1ccc(Cc2cc(-c3ccccc3)nnc2NCCN2CCOCC2)cc1 | 180 mg/kg | > 30 mg/kg | 10 mg/kg | > 30 mg/kg | 
5 | CCCN(CCC)CCNc1nnc(-c2ccccc2)cc1C | 76 mg/kg | > 30 mg/kg | 2 mg/kg | > 30 mg/kg | 
6 | Cc1cc(-c2ccc(Cl)cc2)nnc1NCCN1CCOCC1 | 62 mg/kg |  | > 2 mg/kg | > 10 mg/kg | ED50 [5]: 5.8 mg/kg
7 | Cc1cc(-c2ccccc2F)nnc1NCCN1CCOCC1 | 26 mg/kg | > 10 mg/kg | 0.5 mg/kg | > 10 mg/kg | 
8 | c1ccc(Cc2cc(-c3ccccc3)nnc2NCCN2CCOCC2)cc1 | 131 mg/kg | > 50 mg/kg | 2 mg/kg | > 50 mg/kg | 
9 | Cc1cc(-c2ccc3ccccc3c2)nnc1NCCN1CCOCC1 | 23 mg/kg |  | > 2 mg/kg | > 10 mg/kg | 
10 | CN(C)CCCN1c2ccccc2CCc2ccc(Cl)cc21 [CLOMIPRAMINE] |  |  |  |  | ED50 [6]: 4.8 mg/kg; ED50 [7]: 3.3 mg/kg
11 | COc1ccc(-c2cc(C)c(NCCN3CCOCC3)nn2)cc1 | 19 mg/kg | > 5 mg/kg | > 2 mg/kg | > 5 mg/kg | 
12 | Cc1cc(C)c(NCCN2CCOCC2)nn1 | > 100 mg/kg | > 50 mg/kg | > 10 mg/kg | > 50 mg/kg | 
13 | Cc1cc(-c2ccccc2)nnc1NCCN1CCOCC1.Cl |  |  |  |  | LD50 [8]: 63 mg/kg; ED50 [9]: 5 mg/kg; ED50 [10]: 24 mg/kg
14 | CCc1cc(-c2ccccc2)nnc1NCCN1CCOCC1 | 31 mg/kg | > 10 mg/kg | 2 mg/kg | > 10 mg/kg | 
15 | Cc1cc(-c2ccc([N+](=O)[O-])cc2)nnc1NCCN1CCOCC1 | 35 mg/kg |  |  |  | 
16 | Cc1cc(C2CCCCC2)nnc1NCCN1CCOCC1 | 43 mg/kg |  | > 10 mg/kg |  | ED50 [11]: 4.5 mg/kg; ED50 [12]: 16 mg/kg
17 | Cc1cc(-c2cccc(Cl)c2)nnc1NCCN1CCOCC1 | 21 mg/kg | > 10 mg/kg | > 2 mg/kg | > 10 mg/kg | 
18 | CNCCNc1nnc(-c2ccccc2)cc1C | > 200 mg/kg | ≥ 30 mg/kg | 2 mg/kg |  | ED50 [13]: 36 mg/kg
19 | Cc1cc(-c2cccs2)nnc1NCCN1CCOCC1 | 59 mg/kg |  | > 10 mg/kg |  | ED50 [14]: 4.8 mg/kg; ED50 [15]: 4.2 mg/kg
20 | Cc1cc(-c2ccccc2)nnc1NCCCN1CCOCC1 |  | > 25 mg/kg | 2 mg/kg | > 30 mg/kg | LD50 [16]: 66 mg/kg
21 | Cc1cc(Cc2ccccc2)nnc1NCCN1CCOCC1 | 30 mg/kg | > 10 mg/kg | 2 mg/kg | > 10 mg/kg | 
22 | CCN(CC)CCNc1nnc(-c2ccccc2)cc1C | 80 mg/kg | > 30 mg/kg | > 10 mg/kg | > 30 mg/kg | 
23 | Cc1cc(-c2ccccc2)nnc1NCCN1CCOCC1C (centres undefined) | 110 mg/kg | 30 mg/kg | > 2 mg/kg |  | ED50 [17]: 20 mg/kg
24 | Cc1cc(-c2ccccc2)nnc1NC(C)CN (centres undefined) | > 200 mg/kg | > 30 mg/kg | 2 mg/kg |  | ED50 [18]: 34 mg/kg
